The values that follow come from ChEMBL document CHEMBL3804828, “2,4,6-Triaminopyrimidine as a Novel Hinge Binder in a Series of PI3Kδ Selective Inhibitors” (J Med Chem, 2016).

The target in series [1] is PI3-kinase p110-delta/p85-alpha (Homo sapiens, UniProt O00329). Briefly: Inhibition human full length PI3Kdelta catalytic subunit/p85alpha assessed as formation of PIP3 after 30 mins by europium labeled GRP-based TR-FRET assay. It is filed as protein-complex assay. (In general: In TR-FRET formats the signal depends on donor and acceptor labels being close together.)
Chain of PI3-kinase p110-delta/p85-alpha (P27986 whole entry, canonical isoform): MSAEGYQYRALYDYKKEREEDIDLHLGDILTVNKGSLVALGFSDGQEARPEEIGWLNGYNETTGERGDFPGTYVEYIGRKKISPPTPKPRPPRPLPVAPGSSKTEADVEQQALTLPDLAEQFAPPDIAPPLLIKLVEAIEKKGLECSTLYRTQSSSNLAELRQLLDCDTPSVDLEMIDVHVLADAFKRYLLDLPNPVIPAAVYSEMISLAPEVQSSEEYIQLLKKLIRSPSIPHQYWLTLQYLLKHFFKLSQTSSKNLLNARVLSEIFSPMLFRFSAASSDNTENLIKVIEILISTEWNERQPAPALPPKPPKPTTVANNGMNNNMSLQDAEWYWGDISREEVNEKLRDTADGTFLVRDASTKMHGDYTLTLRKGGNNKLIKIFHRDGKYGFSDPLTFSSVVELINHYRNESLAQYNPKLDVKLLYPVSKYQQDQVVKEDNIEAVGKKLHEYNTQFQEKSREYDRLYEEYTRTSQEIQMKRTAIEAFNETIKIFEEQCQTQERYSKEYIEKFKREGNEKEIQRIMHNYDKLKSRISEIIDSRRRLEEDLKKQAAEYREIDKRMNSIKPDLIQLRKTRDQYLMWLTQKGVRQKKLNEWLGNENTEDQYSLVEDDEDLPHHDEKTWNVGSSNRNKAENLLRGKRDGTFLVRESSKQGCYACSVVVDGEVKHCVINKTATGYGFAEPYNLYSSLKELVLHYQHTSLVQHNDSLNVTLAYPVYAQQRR
Chain of PI3-kinase p110-delta/p85-alpha (O00329 whole entry, canonical isoform): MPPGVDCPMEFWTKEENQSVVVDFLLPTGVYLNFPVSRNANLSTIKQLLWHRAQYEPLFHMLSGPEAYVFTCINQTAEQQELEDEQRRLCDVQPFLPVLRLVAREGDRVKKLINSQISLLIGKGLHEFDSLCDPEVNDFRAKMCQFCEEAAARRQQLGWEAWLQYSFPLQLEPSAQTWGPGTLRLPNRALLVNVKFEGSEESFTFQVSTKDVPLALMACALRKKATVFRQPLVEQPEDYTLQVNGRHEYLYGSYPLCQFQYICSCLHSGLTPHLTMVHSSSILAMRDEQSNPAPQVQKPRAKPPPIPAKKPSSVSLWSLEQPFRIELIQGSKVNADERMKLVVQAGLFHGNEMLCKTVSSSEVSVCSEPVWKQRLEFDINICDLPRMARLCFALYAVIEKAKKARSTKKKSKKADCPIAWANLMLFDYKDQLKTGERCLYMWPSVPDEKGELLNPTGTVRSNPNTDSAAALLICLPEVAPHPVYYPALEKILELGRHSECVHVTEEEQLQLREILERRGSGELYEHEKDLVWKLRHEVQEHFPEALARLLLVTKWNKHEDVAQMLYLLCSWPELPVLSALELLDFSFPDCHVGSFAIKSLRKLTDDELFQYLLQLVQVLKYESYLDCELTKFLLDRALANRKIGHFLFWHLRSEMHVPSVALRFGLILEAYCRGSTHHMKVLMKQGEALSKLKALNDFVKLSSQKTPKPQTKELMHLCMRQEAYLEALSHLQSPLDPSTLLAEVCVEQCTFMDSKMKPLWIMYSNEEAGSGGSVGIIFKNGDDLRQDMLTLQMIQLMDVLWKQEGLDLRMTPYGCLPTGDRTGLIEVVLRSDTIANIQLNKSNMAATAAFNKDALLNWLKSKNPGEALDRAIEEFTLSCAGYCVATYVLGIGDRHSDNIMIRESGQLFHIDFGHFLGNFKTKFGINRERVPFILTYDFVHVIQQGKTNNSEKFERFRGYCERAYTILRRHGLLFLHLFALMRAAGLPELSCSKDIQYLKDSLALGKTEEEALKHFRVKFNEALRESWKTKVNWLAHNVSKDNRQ
The next series is filed under the species Homo sapiens. The experiment in a line: Selectivity ratio of IC50 for human full length PI3Kalpha catalytic subunit/p85alpha to IC50 for human full length PI3Kdelta catalytic subunit/p85alpha. In outline: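 Ratio calculated from the isoform-specific PI3K IC50 values, with enzyme assays run in quadruplicate.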
Series [2] in a line: Clearance in dog hepatocytes at 1 uM by LC/MS/MS analysis. It is filed as ADME, cell-based, Canis lupus familiaris, Hepatocyte.
Series [3] is described as follows: Plasma clearance in Lewis rat at 1 mg/kg, iv administered via infusion over 30 mins measured after 24 hrs by LC/MS/MS analysis. It is filed as ADME, organism-based. In outline:
(§1)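 Female Lewis rats, n=3 per route; 30-min iv infusion at 1 mg/kg and oral dose at 5 mg/kg, both in 30% PEG 400/70% water; plasma concentration-time profiles sampled to 24 h; values as mean ± SD.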

The nature of series [4]: Volume of distribution at steady state in beagle dog at 1 mg/kg, iv administered via infusion over 30 mins measured after 24 hrs by LC/MS/MS analysis. It is filed as ADME, organism-based, Canis lupus familiaris. Conditions: in vivo, read-out: Vdss. In outline: (§2)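 Dogs, n=3 per route; iv dose 1 mg/kg in 5% ethanol/55% PEG 400/40% citrate buffer pH 2; oral dose 5 mg/kg in 15% Captisol (w/v) in water; plasma pharmacokinetics.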

Series [5] can be described thus: Ratio of drug level in blood to plasma in Lewis rat. It is filed as ADME, cell-free. Conditions: blood and plasma.
Series [6] in a line: Half life in beagle dog at 5 mg/kg, po administered through gavage measured after 24 hrs by LC/MS/MS analysis. It is filed as ADME, organism-based, Canis lupus familiaris. Conditions: in vivo.
Series [7] in a line: Oral bioavailability in beagle dog at 5 mg/kg administered through gavage measured after 24 hrs by LC/MS/MS analysis. It is filed as ADME, organism-based, Canis lupus familiaris. Conditions: in vivo. In outline:
as §2

In series [8] the test system is Rattus norvegicus. The experiment in a line: In vivo inhibition of PI3Kdelta in rat B-cells assessed as reduction in […] cell activation. It is filed as functional, organism-based. In outline: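 Rat whole blood, ex vivo; B-cell activation stimulated by anti-IgD (BCR); EC50 and EC90 derived from inhibition of activation.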
Series [9] has as its system Rattus norvegicus. The experiment in a line: In vivo inhibition of PI3Kdelta in collagen-induced Lewis rat arthritis model at 0.34 mg/kg administered bid through oral gavage at 2 to 12 hrs on 3rd and 7th day of compound dosing. It is filed as functional. In outline: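 Female Lewis rats with established collagen-induced arthritis got vehicle or drug by oral gavage twice daily for 7 days (study days 10–16). Blood was sampled at set times after dosing on days 3 and 7 for plasma drug levels. PI3Kδ inhibition was inferred from those levels against EC50/EC90 values from a rat whole-blood ex vivo anti-IgD (BCR)-stimulated B-cell activation assay.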

Series [10] relates to Rattus norvegicus. Briefly: In vivo inhibition of PI3Kdelta in collagen-induced Lewis rat arthritis model at 1.07 mg/kg administered bid through oral gavage at 2 to 12 hrs on 3rd and 7th day of compound dosing. It is filed as functional. In outline:
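CIA Lewis rats dosed orally twice daily; plasma drug levels measured in blood samples taken at set times post-dose on days 3 and 7; trough PI3Kδ inhibition estimated from EC50/EC90 of the rat whole-blood ex vivo BCR-induced B-cell activation assay.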

In series [11] the test system is Rattus norvegicus. Briefly: Antiarthritis activity in collagen-induced Lewis rat arthritis model assessed as reduction in pannus formation at 1.07 mg/kg administered bid through oral gavage for 7 days measured every day started on day 9 and continuing through day 16 of compound dosing relative to vehicle-treated control. It is filed as functional. Also on record: scale not given: the % may be the effect or the level left. In outline: (§3)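 Female Lewis rats with established collagen-induced arthritis dosed orally by gavage twice daily for 7 days (study days 10–16) with vehicle, 0.34, 1.07, 4.6 or 10 mg/kg, or dexamethasone 0.03 mg/kg; right and left ankle diameters by caliper daily, days 9–16; ankle and knee sections graded 0–5 per histopathology parameter; p < 0.05 versus arthritis + vehicle.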

Series [12] deals with Rattus norvegicus. Briefly: Antiarthritis activity in collagen-induced Lewis rat arthritis model assessed as reduction in cartilage damage at 1.07 mg/kg administered bid through oral gavage for 7 days measured every day started on day 9 and continuing through day 16 of compound dosing relative to vehicle-treated control. It is filed as functional. More on the design: scale not given: the % may be the effect or the level left. In outline:
as §3

For series [13], the system named is Rattus norvegicus. The experiment in a line: Antiarthritis activity in collagen-induced Lewis rat arthritis model assessed as reduction of bone resorption at 1.07 mg/kg administered bid through oral gavage for 7 days measured every day started on day 9 and continuing through day 16 of compound dosing relative to vehicle-treated control. It is filed as functional. More on the design: scale not given: the % may be the effect or the level left. In outline:
as §3

The test system of series [14] is Rattus norvegicus. Briefly: Antiarthritis activity in collagen-induced Lewis rat arthritis model assessed as reduction in cartilage damage administered bid through oral gavage for 7 days measured every day started on day 9 and continuing through day 16 of compound dosing. It is filed as functional. In outline:
as §3

Series [15] is described as follows: Cmax in Lewis rat at 1 mg/kg, iv administered via infusion over 30 mins or at 5 mg/kg, po administered via gavage by LC/MS/MS analysis. The conditions noted are these: in vivo. It is filed as ADME, organism-based. In outline: as §1
A short description of series [16]: AUCinfinity in Lewis rat at 1 mg/kg, iv administered via infusion over 30 mins or at 5 mg/kg, po administered via gavage by LC/MS/MS analysis. It is filed as ADME, organism-based. Conditions: in vivo. In outline:
as §1

The term IC50 denotes the point on the concentration scale where inhibition reaches its midpoint. By clearance is commonly meant the rate of elimination divided by the concentration. The half-life is the time in which the quantity being followed falls by half. A word on the bioavailability: it is the share of a dose that reaches the circulation, judged against a reference dose that is usually intravenous. For orientation: EC90 means the point of the concentration-response curve where the effect stands at 90%. What is called EC50 is the concentration needed to bring the measured effect to its halfway point. The inhibition in vivo is the share of the control response that was lost under treatment. As a reminder, the ED50 is the midpoint of the dose-response relation. By Cmax is commonly meant the maximum level reached in the sampled fluid or tissue. The AUC(0-inf) is the area under the concentration-time curve extrapolated to infinity. Take `C[C@H](Nc1nc(N)nc(N)c1C#N)c1nc2cccc(F)c2c(=O)n1-c1cc(F)cc(F)c1`: the IC50 in series [1] came to 2.2 nM. Besides, the Ratio IC50 in the series listed under Homo sapiens came to 1900. Moreover, the CLH in [2] was determined as 4.17 mL/min/kg. For the same molecule, the clearance in series [3] was 12.3 mL/min/kg. Also, the Vd in series [4] was found to be 1.3 L/kg. Besides, the blood plasma ratio in series [5] is 1.4. The same molecule gave a half-life in series [6] of 2.17 h. Besides, in [7], the bioavailability was found to be 100%. Besides, the EC90 in the series on Rattus norvegicus [8] is listed as 100 nM. Moreover, the EC50 with Rattus norvegicus [8] (Rattus norvegicus) came out at 20.5 nM. Moreover, in the series with Rattus norvegicus [9], the inhibition in vivo at 0.34 mg/kg was found to be 25%. In addition, in the series on Rattus norvegicus [10], the inhibition in vivo at 1.07 mg/kg is 50%. The Activity in the series on Rattus norvegicus [11] worked out at 60%; in the series on Rattus norvegicus [12], 50%; in the series with Rattus norvegicus [13], 63%. In addition, the median effective dose (ED50) with Rattus norvegicus [14] is 1.5 mg/kg. Besides, in series [15], the highest concentration (Cmax) came to 2830 nM. Also, in series [16], the total exposure AUC(0-inf) stood at 17 µM·h.
